Tests used:
GL261 cells [1] = assay: Cytotoxicity, CCK-8; assay type: cell-based, mouse; details: GL261, 24 h, n = 5
Outline: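 GL261 cells were exposed to test compound for 24 h, then incubated 20 min in medium containing 10% CCK-8. Absorbance was read at 450 nm. For the +L arm, the zero-concentration point is cells receiving laser without compound. n = 5.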

PTP1B = assay: In vitro PTP1B proteolysis; assay type: cell-based, mouse; details: IFN-γ-treated GL261 cells, Western blot
[2] = test system: intratumoral CD8+ T cells; assay: Exhaustion markers PD-1 and Tim3 in tumor-derived T cells; assay type: cell-based, mouse; details: for Tim3 expression (Tim3-positive cells) / PD-1 expression (PD-1-positive cells): 5 μmol/L, 48 h, n = 3, mean ± SD; for Tim3 expression (Tim3-positive cells): untreated 65.6 ± 4.84%; for PD-1 expression (PD-1-positive cells): untreated 69.6 ± 6.46%; for PD-1 and Tim3 levels: 24 h, no significant differences between the two groups
[3] = Hydrodynamic size by dynamic light scattering; assay type: physicochemical; details: DLS, aqueous condition (saline, 1 mg/mL), mean ± SD, n = 5
Outline: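 Nanoassemblies formed spontaneously in aqueous medium without carrier. They were dispersed at 1 mg/mL in saline and sized by dynamic light scattering (hydrodynamic diameter). Morphology was checked by TEM.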

[4] = Drug loading capacity calculated from molecular weights; assay type: physicochemical
Outline: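 Loading was calculated as (PROTAC MW 1411.59 + VPF MW 702.81) divided by the MW of the whole prodrug conjugate (2595.98). The cathepsin B-cleavable RRK peptide (464.61) is excluded from the numerator.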

Cat B = assay: Target enzyme-specific cleavage, HPLC; assay type: in vitro ADME; details: pH 5.5 MES buffer, 37 °C, 10 μg/mL Cat B
Outline: (§1)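 The self-assembled nanoparticle was incubated at 37 °C in pH 5.5 MES buffer with 10 μg/mL of a single protease: Cat B, Cat D, Cat E, Cat L, caspase-3 or MMP-9. Cat B was also tested in the presence of its irreversible inhibitor Z-FA-FMK. Parent conjugate and cleavage products were followed by HPLC.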

Cat D = assay: Enzyme cleavage, HPLC; assay type: in vitro ADME; details: pH 5.5 MES buffer, 37 °C, 10 μg/mL enzyme
Outline: as §1

Cat E = assay: Enzyme cleavage, HPLC; assay type: in vitro ADME; details: pH 5.5 MES buffer, 37 °C, 10 μg/mL enzyme
Outline: as §1

Cat L = assay: Enzyme cleavage, HPLC; assay type: in vitro ADME; details: pH 5.5 MES buffer, 37 °C, 10 μg/mL enzyme
Outline: as §1

caspase-3 = assay: Enzyme cleavage, HPLC; assay type: in vitro ADME; details: pH 5.5 MES buffer, 37 °C, 10 μg/mL enzyme
Outline: as §1

MMP-9 = assay: Enzyme cleavage, HPLC; assay type: in vitro ADME; details: pH 5.5 MES buffer, 37 °C, 10 μg/mL enzyme
Outline: as §1

GL261 cells [5] = assay: Intracellular ROS generation, DCFH-DA; assay type: cell-based, mouse; details: GL261, 5 μmol/L 24 h, n = 3
Outline: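 GL261 cells were treated 24 h at 5 μmol/L, then loaded with DCFH-DA for 30 min before irradiation (40 mW, 500 s) or no irradiation. Intracellular DCF fluorescence was the read-out. n = 3.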

GL261 cells [6] = assay: Coculture assay, lysis of GL261 cells by T cells; assay type: cell-based, mouse; details: T cells treated 5 μmol/L 48 h, coculture 1 h, CCK-8, n = 3
Outline: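 Intratumoral CD8+ T cells were isolated with CD8 microbeads from subcutaneous GL261 flank tumours in C57BL/6 mice and kept in RPMI1640 with 10% FBS at 37 °C, 5% CO2. They were stained with Far red CFSE and treated 48 h at 5 μmol/L. They were then cocultured 1 h with green CFSE-labelled GL261 cells. GL261 viability was measured by CCK-8.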

intratumoral T cells = assay: Extracellular IFN-γ release from tumor-derived T cells; assay type: cell-based, mouse; details: n = 3
GL261 tumor [7] = assay: Therapeutic efficacy in subcutaneous GL261 GBM model; assay type: in vivo, C57BL/6 mice; details: subcutaneous GL261, i.v. 3 mg/kg VPF equivalent, +L
GL261 tumor [8] = assay: Immune cell analysis of tumor tissues, flow cytometry; assay type: in vivo, C57BL/6 mice; details: for apoptosis rate of T cells within tumor tissues vs saline group: CD8+Annexin V+, +L groups
Outline: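 Female C57BL/6 mice (6 weeks) bore left-flank tumours from 5 × 10^6 subcutaneous GL261 cells. Treatment was i.v. at 3 mg/kg VPF equivalent; +L groups received 671 nm laser, 100 mW, 15 min, 3 h post-injection. On Day 3, tumours were enzymatically dissociated, Fc-blocked 5 min and antibody-stained 45 min. Flow cytometry gated CD45+CD3+CD8+ cytotoxic T cells and CD8+Annexin V+ damaged T cells. n = 5.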

[9] = Brain accumulation in orthotopic GBM model, NIRF imaging; assay type: in vivo, BALB/c-nu mice; details: for time of peak accumulation in brain: orthotopic GL261, i.v., NIRF imaging
Outline: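 Orthotopic model: 1 × 10^5 GL261 cells in saline were injected stereotactically into the brains of BALB/c-nu mice (2.0 mm lateral, 0.5 mm anterior to bregma, 3.0 mm depth, 1 μL/min). Test compound or VPF was given i.v. at an equivalent 3 mg/kg VPF content. Brain accumulation was followed by whole-body NIRF imaging, with ex vivo NIRF imaging of GBM tissue at 6 h.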

[10] = absence of laser irradiation (-L)

Molecule: Cc1cc(-c2c3ccccc3c(Br)c3sc(C)c(C)c23)cc(C)c1O[C@H](Cc1ccccc1)C(=O)O [ertiprotafib, reference compound]
- cytotoxicity (GL261 cells [1]; CCK-8, without laser (-L)): minimum GBM cell death
- PTP1B levels (PTP1B; pERK and pAKT decreased): no changes in PTP1B levels
- Tim3 expression (Tim3-positive cells) [2]: 47.53 ± 3.11%
- PD-1 expression (PD-1-positive cells) [2]: 57.43 ± 5.29%
- PD-1 and Tim3 levels [2]: lower PD-1 and Tim3 levels compared to untreated cells

Molecule: VPF–KALAPYIPRRK–ertiprotafib [PNPTP1B]
- average diameter (hydrodynamic size) [3]: 87.79 ± 1.25 nm
- drug loading capacity, PROTAC share [4]: 54.4%
- drug loading capacity, VPF share [4]: 34.2%
- time to complete cleavage into PROTAC and VPF–K (Cat B): ≤ 1 h
- stability with Cat D (Cat D): stable
- stability with Cat E (Cat E): stable
- stability with Cat L (Cat L): stable
- stability with caspase-3 (caspase-3): stable
- stability with MMP-9 (MMP-9): stable
- cytotoxicity (GL261 cells [1]; CCK-8, with laser irradiation (+L)): even more potent tumor-killing effect
- cytotoxicity (GL261 cells [1]; CCK-8, without laser (-L)): significantly greater cytotoxicity than ertiprotafib
- PTP1B and related downstream proteins (pERK, pAKT) levels (PTP1B; 5 μmol/L, 24 h): fully restored to levels similar to those in IFN-γ-untreated cells
- intracellular ROS generation (GL261 cells [5]; [10]): no ROS generation was detected
- intracellular ROS generation (GL261 cells [5]; laser 40 mW 500 s (+L)): nearly identical
- Tim3 expression (Tim3-positive cells) [2]: 30.2 ± 4.33%
- PD-1 expression (PD-1-positive cells) [2]: 42.47 ± 6.41%
- PD-1 and Tim3 levels [2]: lower PD-1 and Tim3 levels compared to untreated cells
- GL261 cell lysis by cocultured T cells (GL261 cells [6]): significantly increased
- extracellular release of IFN-γ (intratumoral T cells): higher quantity
- time to complete regression in all mice (GL261 tumor [7]): ≤ 8 days
- apoptosis rate of T cells within tumor tissues vs saline group (GL261 tumor [8]): no significant differences
- increase in cytotoxic T cells in tumor tissues, (+L) relative to (-L) group (GL261 tumor [8]; CD45+CD3+CD8+, Day 3, n = 5): 1.2 fold
- brain fluorescence intensity relative to VPF ([9]; orthotopic GL261, i.v. 3 mg/kg VPF equivalent, 6 h post-injection, NIRF, n = 3): 2.16 fold
- time of peak accumulation in brain [9]: 6 h

Molecule: verteporfin [VPF, reference compound]
- intracellular ROS generation (GL261 cells [5]; [10]): no ROS generation was detected
- intracellular ROS generation (GL261 cells [5]; laser 40 mW 500 s (+L)): nearly identical
- apoptosis rate of T cells within tumor tissues vs saline group (GL261 tumor [8]): no significant differences
- time of peak accumulation in brain [9]: 6 h
